Activity calls are given as the source filed them. The rule behind the calls is not given here.
Columns and labels:
MCF7 [1] = test: Cytotoxicity against human MCF7 cells after 48 hrs by MTT assay; type: functional, cell-based; conditions: for IC50: MCF7, 48 h, read-out: IC50
Method in brief: (§1)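 MTT assay. Cells were grown in DMEM with 10% FBS and penicillin/streptomycin at 37 °C under 5% CO2, seeded at 1–2×10^3 cells/well and treated 12 h later with 1×10^-12 to 1×10^-5 M ([…] from DMSO stock, final DMSO <0.5%) for 48 h. MTT was added at 0.5 mg mL⁻¹, formazan dissolved in DMSO and read at 570 nm. IC50 is the concentration giving 50% cytotoxicity. Quadruplicates, ≥3 independent experiments.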

[2] = (§2) Cytotoxicity against human U87 cells expressing wild-type p53 after 48 hrs by MTT assay; type: functional, cell-based, U-87MG ATCC; conditions: U-87 MG, read-out: IC50; method in brief: as §1
U-87MG ATCC [3] = test: as §2; type: functional, cell-based; method in brief: as §1
T98G [4] = test: Cytotoxicity against human T98G cells expressing mutant p53 after 48 hrs by MTT assay; type: functional, cell-based; conditions: for IC50: read-out: IC50; method in brief: as §1
[5] = Haemolytic activity in human RBC after 1 hr by photometry; type: ADME, cell-based; conditions: Erythrocyte
Method in brief: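 Human EDTA blood was spun at 700xg for 10 min and the erythrocytes washed three times in cold PBS pH 7.4, then resuspended in it. Cells were incubated with varying compound concentrations for 1 h at 37 °C with shaking. After centrifugation, released haemoglobin was read at 540 nm to give the IC50. Mean ± SD, n = 4.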

MCF7 [6] = test: Induction of apoptosis in human MCF7 cells assessed as irregularities in cellular shape at 1 uM after 48 hrs by DAPI staining; type: functional, cell-based
MCF7 [7] = test: Induction of apoptosis in human MCF7 cells assessed as cell shrinkage at 1 uM after 48 hrs by DAPI staining; type: functional, cell-based
MCF7 [8] = test: Induction of apoptosis in human MCF7 cells assessed as membrane blebbing at 1 uM after 48 hrs by DAPI staining; type: functional, cell-based
MCF7 [9] = test: Induction of apoptosis in human MCF7 cells assessed as chromatin condensation at 1 uM after 48 hrs by DAPI staining; type: functional, cell-based
Method in brief: (§3)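 Cells were treated at 1 μM for 48 h, washed in PBS and fixed in 70% methanol for 30 min at room temperature. They were stained with 0.4 μg mL⁻¹ DAPI for 1 h in the dark, and nuclear condensation and fragmentation were scored by fluorescence microscopy (385–410 nm).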

MCF7 [10] = test: Induction of apoptosis in human MCF7 cells assessed as DNA fragmentation at 1 uM after 48 hrs by DAPI staining; type: functional, cell-based; method in brief: as §3
T98G [11] = test: Induction of apoptosis in human T98G cells assessed as irregularities in cellular shape at 1 uM after 48 hrs by DAPI staining; type: functional, cell-based
T98G [12] = test: Induction of apoptosis in human T98G cells assessed as cell shrinkage at 1 uM after 48 hrs by DAPI staining; type: functional, cell-based
T98G [13] = test: Induction of apoptosis in human T98G cells assessed as membrane blebbing at 1 uM after 48 hrs […]; type: functional, cell-based
T98G [14] = test: Induction of apoptosis in human T98G cells assessed as chromatin condensation at 1 uM after 48 hrs by DAPI staining; type: functional, cell-based; method in brief: as §3
T98G [15] = test: Induction of apoptosis in human T98G cells assessed as DNA fragmentation at 1 uM after 48 hrs by DAPI staining; type: functional, cell-based; method in brief: as §3
U-87MG ATCC [16] = test: Induction of apoptosis in human U87 cells assessed as irregularities in cellular shape at 1 uM after 48 hrs by DAPI staining; type: functional, cell-based
U-87MG ATCC [17] = test: Induction of apoptosis in human U87 cells assessed as cell shrinkage at 1 uM after 48 hrs by DAPI staining; type: functional, cell-based
U-87MG ATCC [18] = test: Induction of apoptosis in human U87 cells assessed as membrane blebbing at 1 uM after 48 hrs by DAPI staining; type: functional, cell-based
U-87MG ATCC [19] = test: Induction of apoptosis in human U87 cells assessed as chromatin condensation at 1 uM after 48 hrs by DAPI staining; type: functional, cell-based; method in brief: as §3
U-87MG ATCC [20] = test: Induction of apoptosis in human U87 cells assessed as DNA fragmentation at 1 uM after 48 hrs by DAPI staining; type: functional, cell-based; method in brief: as §3
MCF7 [21] = test: Induction of apoptosis in human MCF7 cells assessed as appearance of autophagolysosomes at 1 uM after 48 hrs by acridine orange/ethidium bromide staining-based microscopy; type: functional, cell-based
Method in brief: (§4)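 After 48 h at 1 μM, cells were incubated for 15 min in serum-free medium containing 1 μg mL⁻¹ acridine orange and 1 μg mL⁻¹ ethidium bromide. The medium was removed and cells imaged by inverted fluorescence microscopy (530–650 nm). Green/orange nuclear patterns and acidic cytoplasmic vacuoles were scored.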

T98G [22] = test: Induction of apoptosis in human T98G cells assessed as appearance of autophagolysosomes at 1 uM after 48 hrs by acridine orange/ethidium bromide staining-based microscopy; type: functional, cell-based; method in brief: as §4
U-87MG ATCC [23] = test: Induction of apoptosis in human U87 cells assessed as appearance of autophagolysosomes at 1 uM after 48 hrs by acridine orange/ethidium bromide staining-based microscopy; type: functional, cell-based; method in brief: as §4
MCF7 [24] = test: Induction of apoptosis in human MCF7 cells assessed as chromatin condensation at 1 uM after 48 hrs by acridine orange/ethidium bromide staining-based microscopy; type: functional, cell-based; method in brief: as §4
T98G [25] = test: Induction of apoptosis in human T98G cells assessed as chromatin condensation at 1 uM after 48 hrs by acridine orange/ethidium bromide staining-based microscopy; type: functional, cell-based; method in brief: as §4
U-87MG ATCC [26] = test: Induction of apoptosis in human U87 cells assessed as chromatin condensation at 1 uM after 48 hrs by acridine orange/ethidium bromide staining-based microscopy; type: functional, cell-based; method in brief: as §4

SMILES	Activity (MCF7 [1])	IC50 (MCF7 [1])	IC50 [2]	Activity (U-87MG ATCC [3])	Activity (T98G [4])	IC50 (T98G [4])	IC50 [5]	Activity (MCF7 [6])	Activity (MCF7 [7])	Activity (MCF7 [8])	Activity (MCF7 [9])	Activity (MCF7 [10])	Activity (T98G [11])	Activity (T98G [12])	Activity (T98G [13])	Activity (T98G [14])	Activity (T98G [15])	Activity (U-87MG ATCC [16])	Activity (U-87MG ATCC [17])	Activity (U-87MG ATCC [18])	further results
CC(=NNC(=S)Nc1cccc(Cl)c1)c1ccccn1 (mixture of isomers)	Dose-dependent effect	24 nM	31 nM	Dose-dependent effect	Dose-dependent effect	1 nM	> 10000 nM	Active	Active	Active	Active	Active	Active	Active	Active	Active	Active	Active	Active	Active	Activity (U-87MG ATCC [19]): Active; Activity (U-87MG ATCC [20]): Active; Activity (MCF7 [21]): Active; Activity (T98G [22]): Active; Activity (U-87MG ATCC [23]): Active; Activity (MCF7 [24]): Active; Activity (T98G [25]): Active; Activity (U-87MG ATCC [26]): Active
CC(=NNC(=S)Nc1ccccc1F)c1ccccn1 (mixture of isomers)	Dose-dependent effect	0.39 nM	5 nM	Dose-dependent effect	Dose-dependent effect	3.1 nM	> 10000 nM	Active	Active	Active	Active	Active	Active	Active	Active	Active	Active	Active	Active	Active	Activity (U-87MG ATCC [19]): Active; Activity (U-87MG ATCC [20]): Active; Activity (MCF7 [21]): Active; Activity (T98G [22]): Active; Activity (U-87MG ATCC [23]): Active; Activity (MCF7 [24]): Active; Activity (T98G [25]): Active; Activity (U-87MG ATCC [26]): Active
CC(=NNC(=S)Nc1cccc(F)c1)c1ccccn1 (mixture of isomers)	Dose-dependent effect	9 nM	18 nM	Dose-dependent effect	Dose-dependent effect	12 nM	> 10000 nM	Active	Active	Active	Active	Active	Active	Active	Active	Active	Active	Active	Active	Active	Activity (U-87MG ATCC [19]): Active; Activity (U-87MG ATCC [20]): Active; Activity (MCF7 [21]): Active; Activity (T98G [22]): Active; Activity (U-87MG ATCC [23]): Active; Activity (MCF7 [24]): Active; Activity (T98G [25]): Active; Activity (U-87MG ATCC [26]): Active
CC(=NNC(=S)Nc1ccc(F)cc1)c1ccccn1 (mixture of isomers)	Dose-dependent effect	1.2 nM	10 nM	Dose-dependent effect	Dose-dependent effect	17 nM	> 10000 nM	Active	Active	Active	Active	Active	Active	Active	Active	Active	Active	Active	Active	Active	Activity (U-87MG ATCC [19]): Active; Activity (U-87MG ATCC [20]): Active; Activity (MCF7 [21]): Active; Activity (T98G [22]): Active; Activity (U-87MG ATCC [23]): Active; Activity (MCF7 [24]): Active; Activity (T98G [25]): Active; Activity (U-87MG ATCC [26]): Active
CC(=NNC(S)=Nc1ccccc1Cl)c1ccccn1 (mixture of isomers)	Dose-dependent effect	0.16 nM	2.6 nM	Dose-dependent effect	Dose-dependent effect	1.1 nM	> 10000 nM	Active	Active	Active	Active	Active	Active	Active	Active	Active	Active	Active	Active	Active	Activity (U-87MG ATCC [19]): Active; Activity (U-87MG ATCC [20]): Active; Activity (MCF7 [21]): Active; Activity (T98G [22]): Active; Activity (U-87MG ATCC [23]): Active; Activity (MCF7 [24]): Active; Activity (T98G [25]): Active; Activity (U-87MG ATCC [26]): Active

— ChEMBL document CHEMBL2034980, “N⁴-Phenyl-substituted 2-acetylpyridine thiosemicarbazones: cytotoxicity against human tumor cells, structure-activity relationship studies and investigation on the mechanism of action” (Bioorg Med Chem, 2012)
